From the RNAGym collection of RNA variant scans (doi:10.1126/science.aae0568)
Variants at the floor of the assay were thinned out.

B1: tRNA (parent)
chain: GUUCCGUUGGCGUAAUGGUAACGCGUCUCCCUCCUAAGGAGAAGACUGCGGGUUCGAGUCCCGUACGGAACG

Variants of: B1
Assay: yeast fitness relative to wild type (ratio to wild type); higher = fitter; tRNA-Arg(CCU), competitive growth, 37 C, YPD
Procedure, shortened: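 Variants of the tRNA-Arg(CCU) gene, chemically synthesised with a 3% per-site mutation rate at 69 sites, were placed at the native genomic locus in Saccharomyces cerevisiae. The pooled strains were competed in YPD at 37°C for 24 hours in six parallel replicates. Gene amplicons from the start population and from each end population were read by 100-nucleotide paired-end sequencing. Darwinian fitness relative to wild type came from changes in genotype frequencies; genotypes needed ≥ 100 starting reads, and estimates < 0.5 were set to 0.5.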

Variant	yeast fitness
G9A C24G U35C C49U C61G	≤ 0.5
G9A C24A C55A	≤ 0.5
G9A C29A A37G G58A	0.571
G9A G41A	1.02
G9A C29G G44A	0.614
G9A G23C A45G	0.575
G9A G56A C62U G67A	0.525
G9A C22A A37U C55G	≤ 0.5
G9A G12U A14U U53A	0.529
G9A G48A G68C	0.984
G9A C22A	0.919
G9A C22U	1.04
G9A C22G	0.869
G9A G68A A69C	0.802
G9A G68A	0.864
G9A C49U C55A	≤ 0.5
G9A C24A A36C A37G C49A	≤ 0.5
G9A C33G G44A C49G	0.607
G9A C55G U64A	≤ 0.5
G9A U13A A65G C66U	≤ 0.5
G9A C30G U32C A40G G50C A57U	≤ 0.5
G9A C24U A65C	0.536
G9A G12U A14U A37U C49G C60G	≤ 0.5
G9A C62A C66U	≤ 0.5

Variant	yeast fitness
G9A C11U A36C C49G U53G	≤ 0.5
G9A U13A	1.03
G9A C34G U53C A57C A69U	≤ 0.5
G9A G10A U28C	≤ 0.5
G9A C11G C24G A42U	≤ 0.5
G9A C31G A65C	≤ 0.5
G9A C34G C66U	≤ 0.5
G9A C11A G38C C60G	≤ 0.5
G9A C11U C29A U53G	≤ 0.5
G9A C33U	0.897
G9A C11A G38C A40C	≤ 0.5
G9A C33U C55G	0.66
G9A C22A A57G	0.628
G9A C24G C34G A69U	0.533
G9A C22U C30U	0.519
G9A C11U C29G	0.609
G9A C11U A36C G68C	≤ 0.5
G9A C31U A40G G52C A65G A69G	≤ 0.5
G9A C11A G58C	≤ 0.5
G9A C24A C49A A57C	≤ 0.5
G9A G18A C60G	≤ 0.5
G9A C24U C30U U32G A65C C66G	≤ 0.5
G9A C34A G58A A70C	≤ 0.5
G9A G12C C31A C33G A45G A70U	≤ 0.5

Variant	yeast fitness
G9A C34U C61G	0.521
G9A C31U A40C C66A	≤ 0.5
G9A C11G C24G C27A U28C A65U	≤ 0.5
G9A C46G C49U A69U	1.11
G9A G23C A37G	≤ 0.5
G9A C11U C31U U59A	≤ 0.5
G9A C27G	0.757
G9A G25C A42C	1
G9A C33U A36C A45C G48A C55A	≤ 0.5
G9A C24U U26G	0.569
G9A C33U A36U U59A	≤ 0.5
G9A G12A C22U U53G	≤ 0.5
G9A G38A A69C	0.724
G9A G10A C31G G52A	0.531
G9A C11G C24G U32A G58C	≤ 0.5
G9A C11U A15C A20G G48A C60G	0.662
G9A G25U A36U G56C A65C	0.717
G9A C11G G50A G51A	≤ 0.5
G9A C11G C24G U32A G50A C61U G63C	≤ 0.5
G9A C27G C31U C49G G58C	≤ 0.5
G9A G12C G25C C30G C31A G50A G51C	≤ 0.5
G9A C24U	0.997
G9A C24G	0.594
G9A G51A A57U U59C	≤ 0.5

Variant	yeast fitness
G9A C31A A43U C61A	≤ 0.5
G9A C30A A42C	0.562
G9A C31A A42C	0.54
G9A G10A C31G G52A C61G	≤ 0.5
G9A C29U C46U C66U	0.637
G9A G58A	0.918
G9A C31U A37C G63A	≤ 0.5
G9A C29U	0.914
G9A G10A A21G G56A A65U	≤ 0.5
G9A G63C	0.872
G9A G23A G25C U28C	≤ 0.5
G9A C29A G50A A69C	≤ 0.5
G9A C24A G38A	≤ 0.5
G9A G10A C31G G52A C62A	≤ 0.5
G9A C30G G68U	≤ 0.5
G9A C24G C49U C55G G58A	≤ 0.5
G9A C22U C30A C49A C55A C62U C66U	≤ 0.5
G9A C11U G67C	0.697
G9A G38C C66U	≤ 0.5
G9A G48A G50C A65G C66U	≤ 0.5
G9A C24A U59A	≤ 0.5
G9A C11G U19C G67A	≤ 0.5
G9A G25C C30U A57G	0.526
G9A C34A A45C	0.541

Variant	yeast fitness
G9A G12A C49U	0.692
G9A C29A A42C C55U	≤ 0.5
G9A G23C U59A	≤ 0.5
G9A C11U A36C G48C	≤ 0.5
G9A C11U A36C A57G G68C	≤ 0.5
G9A G48A G50C	0.581
G9A C24G C29G G39C C55A	≤ 0.5
G9A G10C G25C C33U C62A C66U	≤ 0.5
G9A C34U	0.793
G9A C34A	0.704
G9A C31U C49U A69C	≤ 0.5
G9A C33U A42C A69U	≤ 0.5
G9A C22G C31U A65C C66A	≤ 0.5
G9A G18A C24A G39A A43C	0.558
G9A C31A A42C A57G	0.522
G9A G52A C61U A69C	≤ 0.5
G9A C24U A40U A57C	≤ 0.5
G9A C62G	0.896
G9A C62U	0.916
G9A C22G U35C A37U	0.535
G9A C11U A36C A57G A65U	≤ 0.5
G9A C24G G41C U53C G58U	≤ 0.5
G9A G23C C30G A40U C46U	0.58
G9A C24G C27U G44C C61G	≤ 0.5

Variant	yeast fitness
G9A C29G U53G	≤ 0.5
G9A G39C G44C C55A	0.606
G9A C31U U53A	0.638
G9A G10C G17A G25A C31U	≤ 0.5
G9A C46G U53C A65G	≤ 0.5
G9A C62U A70U	0.68
G9A G44A G48A G50C	≤ 0.5
G9A C11U G48A	0.715
G9A C49A	0.654
G9A C49G	0.896
G9A G25C C30U G51C G58U	≤ 0.5
G9A C27G C31G A36U A40G G48A G52A C60A	0.575
G9A C49U A69U	0.785
G9A C46G	0.993
G9A C29U U47A A57G	≤ 0.5
G9A C27G A37G U53A	≤ 0.5
G9A C22A C61U	0.622
G9A C30G C31G U32A C66U	≤ 0.5
G9A C27A A42C C49G G51C C55G C66U	≤ 0.5
G9A C60G	0.629
G9A G17C A45U A65C	0.583
G9A G18A C24G A45U	0.52
G9A G10C G17A G25A	≤ 0.5
G9A C34U A69U	0.549

Variant	yeast fitness
G9A C27G C29A C49G	≤ 0.5
G9A C22A C55U	0.626
G9A C22U U26A A43U A65U	≤ 0.5
G9A C27U A36G	0.59
G9A C33U A37U	0.605
G9A C11G C55G G63C G67C	0.578
G9A C30A G39A U47A G63C	≤ 0.5
G9A G10C C34A	≤ 0.5
G9A G38A C62U	0.939
G9A G17C C29G	0.567
G9A C22A U53A A57G	0.554
G9A C22U C30G C61U A70U	≤ 0.5
G9A G50A C55U	0.59
G9A G12U A14U A65U	≤ 0.5
G9A C66A	0.775
G9A C66G	0.703
G9A G38C	0.758
G9A C29U U47A A65U	≤ 0.5
G9A C29U C46U G67C	0.583
G9A C30G	0.707
G9A C30A	0.964
G9A C30U	0.888
G9A G67U	0.863
